This is an account of results in ChEMBL document CHEMBL1144880, “Identification of phenylisoxazolines as novel and viable antibacterial agents active against Gram-positive pathogens” (J Med Chem, 2003).

Data set [1] is described as follows: Tmax value in Male Sprague-Dawley Rat at dose 25 (mg/kg po) [tmax (h)]. The format is ADME, organism-based. The following applies: in vivo. In short, it runs like this:
(§1)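 Male Sprague-Dawley rats dosed intravenously or orally. Intact compound measured in plasma by HPLC-UV after protein-precipitation sample preparation. Half-life reported as harmonic mean apparent terminal disposition half-life. Bioavailability is absolute oral bioavailability. Some comparator values are archival data.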

The nature of data set [2]: Cmax value in Male Sprague-Dawley Rat at dose 10 (mg/kg iv). The format is ADME, organism-based. Details: dose 10 mg/kg, route intravenous. Particulars: in vivo. The essentials: as §1
Data set [3] can be described thus: Harmonic mean apparent terminal disposition half-life [t1/2beta (h)] in Male Sprague-Dawley Rat at dose 10 (mg/kg iv). The format is ADME, organism-based. Particulars: in vivo, read-out: T1/2 beta (converted). The essentials:
as §1

The next data set is filed under the species Rattus norvegicus. Description: Compound was evaluated for metabolic stability via In vitro Rat 5E6 cell at 50 uM concentration. The format is functional.
Data set [4] is described as follows: Cmax value in Male Sprague-Dawley Rat at dose 25 (mg/kg po). The format is ADME, organism-based. Also on record: dose 25 mg/kg, route oral. Particulars: in vivo. The essentials:
as §1

The nature of data set [5]: Volume distribution in Male Sprague-Dawley Rat (10 mg/kg iv). The format is ADME, organism-based. Particulars: in vivo, read-out: Vss. The essentials:
(§2)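 Male Sprague-Dawley rats given the compound intravenously. Intact compound in plasma was measured by HPLC-UV after protein-precipitation sample preparation.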

Data set [6] is described as follows: Plasma clearance in Male Sprague-Dawley Rat (10 mg/kg iv). The format is ADME, organism-based. In short, it runs like this: as §1
Data set [7] in a line: Oral bioavailability in rat (Sprague-Dawley) (male) (dose 10 mg/kg i.v.). The format is ADME, organism-based. Particulars: in vivo. In short, it runs like this: as §1
Data set [8] is described as follows: Oral bioavailability in rat (Sprague-Dawley) (male) (dose 25 mg/kg p.o.). The format is ADME, organism-based. The following applies: in vivo. In short, it runs like this:
as §1

Data set [9] has as its system Staphylococcus aureus. Description: In vitro minimum inhibitory concentration (MIC) against Staphylococcus aureus UC12673. The format is functional. In short, it runs like this:
(§3)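 MIC determined by standard broth microdilution, defined as the lowest drug concentration (µg/mL) inhibiting visible growth.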

The nature of data set [10]: Volume distribution in Male Sprague-Dawley Rat (10.1 mg/kg iv). The following applies: in vivo, read-out: Vss. The format is ADME, organism-based. In short, it runs like this:
as §2

The test system of a further data set is Mus musculus. Nature of the data set: In Vivo effective dose required for antibacterial activity in a systemic mouse infection model (SMIM) upon peroral administration against Staphylococcus aureus UC9213. The following applies: po. The format is functional. In short, it runs like this:
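Compound was given orally at 1 and 5 h after infection. Deaths were monitored for at least 6 days, and ED50 (dose curing 50% of mice) was calculated by probit analysis.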

A short description of data set [11]: Absolute oral bioavailability in Male Sprague-Dawley Rat (10.1 mg/kg iv). The format is ADME, organism-based. Particulars: in vivo. The essentials: as §1
Data set [12] relates to Staphylococcus aureus. Nature of the data set: In vitro minimum inhibitory concentration (MIC) against Staphylococcus aureus UC9213. The format is functional. In short, it runs like this: as §3
Data set [13] in a line: Plasma clearance in Male Sprague-Dawley Rat (49.4 mg/kg po). The format is ADME, organism-based. The essentials: as §1
The nature of data set [14]: Harmonic mean apparent terminal disposition half-life [t1/2beta (h)] in Male Sprague-Dawley Rat at dose 10.1 (mg/kg iv). The format is ADME, organism-based. Particulars: in vivo, read-out: T1/2 beta (converted). The essentials:
as §1

Data set [15] is described as follows: Plasma clearance in Male Sprague-Dawley Rat (10.1 mg/kg iv). The format is ADME, organism-based. The essentials:
as §1

Data set [16] in a line: Absolute oral bioavailability in Male Sprague-Dawley Rat (49.4 mg/kg po). The format is ADME, organism-based. Particulars: in vivo. In short, it runs like this:
as §1

The species entered for a further data set is Homo sapiens. Description: Compound was evaluated for metabolic stability via In vitro Human 5E6 cell at 25 uM concentration. The format is functional.
The subject of a further data set is Moraxella catarrhalis. Nature of the data set: In vitro minimum inhibitory concentration (MIC) against Moraxella catarrhalis UC30610. The format is functional. The essentials: as §3
Data set [17] in a line: Cmax value in Male Sprague-Dawley Rat at dose 10.1 (mg/kg iv). The format is ADME, organism-based. Also on record: dose 10.1 mg/kg, route intravenous. Particulars: in vivo. In short, it runs like this:
as §1

The test system of a further data set is Enterococcus faecalis. Nature of the data set: In vitro minimum inhibitory concentration (MIC) against Enterococcus faecalis UC9217. The format is functional. In short, it runs like this:
as §3

The subject of the next data set is Haemophilus influenzae. Description: In vitro minimum inhibitory concentration (MIC) against Haemophilus influenzae UC30063. The format is functional. The essentials:
as §3

Data set [18] has as its system Staphylococcus epidermidis. Nature of the data set: In vitro minimum inhibitory concentration (MIC) against Staphylococcus epidermidis UC12084. The format is functional. The essentials:
as §3

A short description of data set [19]: Tmax value in Male Sprague-Dawley Rat at dose 49.4 (mg/kg po) [tmax (h)]. The format is ADME, organism-based. The following applies: in vivo. The essentials: as §1
A short description of data set [20]: Cmax value in Male Sprague-Dawley Rat at dose 49.4 (mg/kg po). The format is ADME, organism-based. Details: dose 49.4 mg/kg, route oral. The following applies: in vivo. The essentials: as §1
For another data set, the system named is Escherichia coli. Nature of the data set: In vitro minimum inhibitory concentration (MIC) against Escherichia coli UC6674. The format is functional. In short, it runs like this: as §3
The nature of data set [21]: Harmonic mean apparent terminal disposition half-life [t1/2beta (h)] in Male Sprague-Dawley Rat at dose 49.4 (mg/kg po). The format is ADME, organism-based. The following applies: in vivo, read-out: T1/2 beta (converted). In short, it runs like this: as §1
Another data set deals with Streptococcus pneumoniae. Nature of the data set: In vitro minimum inhibitory concentration (MIC) against Streptococcus pneumoniae UC9912. The format is functional. In short, it runs like this: as §3

Values after ≈ are worked out from the molar mass of the structure shown.

Consider `CC(=O)NC[C@H]1CN(c2ccc(N3CCN(C(=O)CO)CC3)c(F)c2)C(=O)O1` [EPEREZOLID], for which, in data set [1], the Tmax was 79.8 min. Also, the Cmax was found to be 20800 ng/mL in [2] and 2260 ng/mL in data set [4]. The half-life in [3] was 57.6 min. In addition, the “Remaining at 40 min” value in the data set listed under Rattus norvegicus worked out at 102%. Moreover, the Vd in data set [5] came to 0.99 L/kg. The compound also displayed a clearance in data set [6] of 24.9 mL/min/kg. The compound further gave a F in [7] of 100%. The bioavailability in data set [8] is 56%.
Turning to `CC(=O)NC[C@H]1CC(c2ccc(N3CCN(C(=O)CO)CC3)c(F)c2)=NO1`, the MIC with Staphylococcus aureus [9] is 4 µg/mL (≈ 10.6 µM); with Staphylococcus aureus [12] it was 4 µg/mL (≈ 10.6 µM); in the data set on Moraxella catarrhalis, 8 µg/mL (≈ 21.1 µM); against Enterococcus faecalis, 4 µg/mL (≈ 10.6 µM); in the data set on Haemophilus influenzae, over 16 µg/mL; in [18], 1 µg/mL (≈ 2.64 µM). The MIC in the data set with Escherichia coli is over 16 µg/mL; in the data set with Streptococcus pneumoniae, 1 µg/mL (≈ 2.64 µM). For the same compound, the Vd in data set [10] was 0.95 L/kg. In the data set with Mus musculus, this compound had an ED50 of 9.1 mg/kg. The figures for the bioavailability in [11] and in [16] were 100% and 86%, respectively. The Remaining at 40 min in the data set listed under Rattus norvegicus was 100%; in the data set listed under Homo sapiens, 101%. For the same compound, in data set [13], the CL/F was 30.8 mL/min/kg. In addition, the half-life in data set [14] is 36.6 min; in data set [21] it was 42 min. The same compound yielded a clearance in data set [15] of 26.2 mL/min/kg. For the same compound, the results for the Cmax in data set [17] and in data set [20] were 17700 ng/mL and 6170 ng/mL, respectively. In addition, the Tmax in data set [19] was found to be 150 min.

The term Tmax denotes the time from dosing to the highest level. One may read the Cmax as the peak of the concentration-time curve. A word on the clearance: it is the volume of plasma or blood freed of the substance per unit of time. One may read the bioavailability as dose-corrected exposure relative to a reference, in per cent. A lower bioavailability goes with poor availability. Usually ED50 stands for the midpoint of the dose-response relation. Low values mean an effect at a small dose, high ones a need for a large dose. As a reminder, the CL/F is the apparent clearance, not corrected for the fraction that reaches the circulation.
